This is an account of results in ChEMBL document CHEMBL3425411, “Synthesis of β-Carboline-Based N-Heterocyclic Carbenes and Their Antiproliferative and Antimetastatic Activities against Human Breast Cancer Cells” (J Med Chem, 2015).

For series [1], the system named is MDA-MB-231. The series is described as follows: Downregulation of Bcl-XL expression in human MDA-MB-231 cells at 5 to 7.5 uM after 24 hrs by Western blot analysis. In kind it is functional, cell-based. In short, it runs like this: (§1)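 Cells were treated for 24 h. Lysates were made in RIPA buffer, and 40 μg protein was resolved on 10–15% SDS-PAGE and transferred to PVDF. Membranes were blocked with 5% milk and probed overnight at 4 °C with primary antibodies, then HRP secondaries. Detection was by ECL with β-actin as loading control. Blots represent three independent experiments.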
In general terms: Immunoblotting shows a protein as a band on a membrane.

In series [2] the target is T1, Albumin (Homo sapiens, UniProt P02768). As to the kind of experiment: Binding affinity to human serum albumin at 283 K at pH 7.4 by fluorescence spectra analysis. In kind it is ADME. The note with it: isolated protein. In short, it runs like this:
(§2)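 Steady-state Trp fluorescence quenching of HSA (10 μM, 0.05 M phosphate pH 7.4, excitation 295 nm) by increasing compound was run at each of three temperatures. F₀/F was fitted to the Stern–Volmer equation for KSV. Binding constant Kb and n came from the modified equation log[(F₀−F)/F] = log Kb + n log[Q].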

The subject of series [3] is MDA-MB-231. The series is described as follows: Antimigratory activity against human MDA-MB-231 cells at 2.5 to 5 uM after 12 to 24 hrs by wound healing assay. The class given is functional, cell-based. In short, it runs like this: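 2 × 10⁵ cells were plated in six-well plates and scratched with a 200 μL tip. Debris was removed, then cells were treated (0, 1, 2.5, 5, 7.5 μM; or 0–5 μM). The wound was photographed at 0, 12 and 24 h under 100× phase contrast. Area was measured as percent wound closure versus control. Three independent experiments, mean ± SEM.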

The subject of series [4] is MDA-MB-231. The series is described as follows: Downregulation of cyclin B expression in human MDA-MB-231 cells at 5 to 7.5 uM after 24 hrs by Western blot analysis. In kind it is functional, cell-based. In short, it runs like this: as §1
Series [5] concerns MDA-MB-231. The series is described as follows: Antiinvasive activity against human MDA-MB-231 cells at 1 uM after 48 hrs by transwell assay. The class given is functional, cell-based. In outline:
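Matrigel (growth factor reduced, diluted in serum-free medium) coated on 8 μm pore polycarbonate transwell membranes, set 2 h at 37 °C. 30 000 cells/well seeded in RPMI-1640 with 1% FBS plus compound; lower chamber had 10% FBS as chemoattractant. After 48 h, non-invaded cells were swabbed off and invaded cells were methanol-fixed and stained with 0.1% crystal violet. At least 10 random fields were counted and expressed versus control.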

The test system of series [6] is MDA-MB-231. As to the kind of experiment: Induction of apoptosis in human MDA-MB-231 cells assessed as PARP cleavage at 5 to 7.5 uM after 24 hrs by Western blot analysis. The class given is functional, cell-based. In short, it runs like this: as §1
In series [7] the target is T1, Albumin. As to the kind of experiment: Binding affinity to human serum albumin assessed as change in secondary structure up to 40 uM at pH 7.4 by circular dichroism spectra analysis. In kind it is ADME. To be noted: isolated protein.
For series [8], the system named is MDA-MB-231. The series is described as follows: Downregulation of survivin expression in human MDA-MB-231 cells at 5 to 7.5 uM after 24 hrs by Western blot analysis. In kind it is functional, cell-based. In short, it runs like this:
as §1

Series [9] has as its system MDA-MB-231. The series is described as follows: Downregulation of Bcl-2 expression in human MDA-MB-231 cells at 5 to 7.5 uM after 24 hrs by Western blot analysis. In kind it is functional, cell-based. In outline:
as §1

In series [10] the target is c-Jun N-terminal kinase, JNK (Homo sapiens) (UniProt P45983+P53779+P45984). As to the kind of experiment: Inhibition of SAPK/JNK phosphorylation in human MDA-MB-231 cells at 5 to 7.5 uM after 24 hrs by Western blot analysis. In kind it is cell-based. In outline:
(§3)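 MDA-MB-231 cells treated 24 h, then lysed in RIPA buffer. 40 μg protein run on 10–15% SDS–PAGE and transferred to PVDF. Blocked in 5% milk, probed overnight at 4 °C with primary antibodies (phospho- and total ERK1/2, JNK, p38, cleaved caspase-3), then HRP secondary. ECL detection with β-actin as loading control. Blots representative of three experiments.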

Series [11] concerns MDA-MB-231. The series is described as follows: Upregulation of cleaved caspase-3 expression in human MDA-MB-231 cells at 5 to 7.5 uM after 24 hrs by Western blot analysis. The class given is functional, cell-based. In short, it runs like this: as §3
For series [12], the target named is 72 kDa type IV collagenase (Homo sapiens) (UniProt P08253). The series is described as follows: Inhibition of MMP-2 in human MDA-MB-231 cells at 1 to 5 uM after 24 hrs by gelatin zymographic method. In kind it is cell-based. In short, it runs like this: (§4)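 MDA-MB-231 cells, 1 × 10⁵ per well, treated 24 h with 0, 1, 2.5, 5 or 7.5 μM. Conditioned medium centrifuged and equal protein loaded on 8% SDS–PAGE containing 0.1% gelatin, run at 80 V. Triton X-100 washes, then developed 20 h at 37 °C in Tris-HCl pH 7.5 with NaCl, CaCl₂ and ZnCl₂. Coomassie stain, then destain.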
72 kDa type IV collagenase (Homo sapiens), sequence (P08253 110-660 limits assumed): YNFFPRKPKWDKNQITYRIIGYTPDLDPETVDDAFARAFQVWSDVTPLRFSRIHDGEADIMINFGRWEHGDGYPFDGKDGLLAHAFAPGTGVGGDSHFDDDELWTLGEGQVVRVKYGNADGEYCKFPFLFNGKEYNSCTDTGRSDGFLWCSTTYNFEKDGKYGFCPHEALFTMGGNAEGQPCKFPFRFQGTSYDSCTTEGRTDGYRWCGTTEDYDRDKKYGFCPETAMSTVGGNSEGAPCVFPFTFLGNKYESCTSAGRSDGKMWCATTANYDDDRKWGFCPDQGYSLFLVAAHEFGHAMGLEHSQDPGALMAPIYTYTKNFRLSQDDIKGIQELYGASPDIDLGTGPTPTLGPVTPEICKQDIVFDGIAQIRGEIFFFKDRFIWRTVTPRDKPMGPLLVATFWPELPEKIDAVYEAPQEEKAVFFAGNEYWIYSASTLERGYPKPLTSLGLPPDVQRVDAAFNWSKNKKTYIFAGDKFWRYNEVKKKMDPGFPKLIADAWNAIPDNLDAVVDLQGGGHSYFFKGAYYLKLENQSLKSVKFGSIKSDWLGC

Series [13] addresses T1, Albumin. As to the kind of experiment: Binding affinity to human serum albumin at 293 K at pH 7.4 by fluorescence spectra analysis. To be noted: isolated protein. The class given is ADME. In outline:
as §2

Series [14] concerns the target T1, Albumin. The series is described as follows: Binding affinity to human serum albumin at 2 to 50 uM at pH 7.4 by fluorescence spectra analysis. To be noted: isolated protein, pH 7.4, 50 µM. In kind it is ADME. In outline: (§5)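 Fatty-acid-free HSA (10 μM) in 0.05 M phosphate buffer pH 7.4 was titrated with compound from 0 to 50 μM. Trp emission was excited at 295 nm and quenching was monitored. Data were fitted to the Stern–Volmer equation and a modified log[(F₀−F)/F] versus log[Q] plot, giving Kb and n from intercept and slope.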

For series [15], the target named is T1, Albumin. The series is described as follows: Binding affinity to human serum albumin at 2 to 50 uM at pH 7.4 by spectroscopic analysis. To be noted: isolated protein, pH 7.4, 50 µM. In kind it is ADME. In short, it runs like this:
as §5

For series [16], the target named is MAP kinase p38 (Homo sapiens) (UniProt O15264+Q15759+Q16539+P53778). As to the kind of experiment: Induction of p38 MAPK phosphorylation in human MDA-MB-231 cells at 5 to 7.5 uM after 24 hrs by Western blot analysis. In kind it is cell-based. In outline: as §3
The target of series [17] is Matrix metalloproteinase-9 (Homo sapiens) (UniProt P14780). As to the kind of experiment: Inhibition of MMP-9 in human MDA-MB-231 cells at 1 to 5 uM after 24 hrs by gelatin zymographic method. In kind it is cell-based. In outline: as §4
Matrix metalloproteinase-9 (Homo sapiens), sequence (P14780 whole entry): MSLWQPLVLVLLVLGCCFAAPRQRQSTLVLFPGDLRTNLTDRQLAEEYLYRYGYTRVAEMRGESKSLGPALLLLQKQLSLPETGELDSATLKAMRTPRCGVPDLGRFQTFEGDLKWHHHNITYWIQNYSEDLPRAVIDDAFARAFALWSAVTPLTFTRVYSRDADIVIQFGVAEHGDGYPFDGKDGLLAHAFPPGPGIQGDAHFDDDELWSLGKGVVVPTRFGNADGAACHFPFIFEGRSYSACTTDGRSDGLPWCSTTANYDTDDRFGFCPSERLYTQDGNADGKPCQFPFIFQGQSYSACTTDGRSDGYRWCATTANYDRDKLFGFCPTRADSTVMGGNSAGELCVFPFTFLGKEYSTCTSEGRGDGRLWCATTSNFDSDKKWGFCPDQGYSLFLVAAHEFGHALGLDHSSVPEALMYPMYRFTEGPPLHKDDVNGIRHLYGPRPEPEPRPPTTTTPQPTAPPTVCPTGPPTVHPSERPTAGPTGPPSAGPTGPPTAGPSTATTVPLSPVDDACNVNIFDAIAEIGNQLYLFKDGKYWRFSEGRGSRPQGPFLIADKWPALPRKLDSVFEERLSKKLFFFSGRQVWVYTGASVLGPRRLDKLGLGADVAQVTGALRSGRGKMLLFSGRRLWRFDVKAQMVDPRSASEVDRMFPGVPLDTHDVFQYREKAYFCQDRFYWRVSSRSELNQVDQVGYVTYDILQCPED
Series [18] deals with MDA-MB-231. As to the kind of experiment: Downregulation of CDK1 expression in human MDA-MB-231 cells at 5 to 7.5 uM after 24 hrs by Western blot analysis. In kind it is functional, cell-based. In short, it runs like this: as §1
In series [19] the target is Mitogen-activated protein kinase; ERK1/ERK2 (Homo sapiens) (UniProt P27361+P28482). As to the kind of experiment: Inhibition of ERK1/2 phosphorylation in human MDA-MB-231 cells at 5 to 7.5 uM after 24 hrs by Western blot analysis. In kind it is cell-based. In outline: as §3
Mitogen-activated protein kinase; ERK1/ERK2 (Homo sapiens), sequence (P27361 whole entry, looked up): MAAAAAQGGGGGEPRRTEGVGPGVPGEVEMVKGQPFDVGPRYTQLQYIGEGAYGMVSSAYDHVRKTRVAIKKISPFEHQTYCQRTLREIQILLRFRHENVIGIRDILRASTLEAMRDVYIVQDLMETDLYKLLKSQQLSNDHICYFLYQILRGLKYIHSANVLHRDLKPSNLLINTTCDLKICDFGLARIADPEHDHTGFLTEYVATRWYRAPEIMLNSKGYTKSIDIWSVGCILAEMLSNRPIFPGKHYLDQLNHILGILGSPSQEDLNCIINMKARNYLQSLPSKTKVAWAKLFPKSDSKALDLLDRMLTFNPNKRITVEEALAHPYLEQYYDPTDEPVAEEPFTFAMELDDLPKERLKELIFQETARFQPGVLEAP
Mitogen-activated protein kinase; ERK1/ERK2 (Homo sapiens), sequence (P28482 whole entry, looked up): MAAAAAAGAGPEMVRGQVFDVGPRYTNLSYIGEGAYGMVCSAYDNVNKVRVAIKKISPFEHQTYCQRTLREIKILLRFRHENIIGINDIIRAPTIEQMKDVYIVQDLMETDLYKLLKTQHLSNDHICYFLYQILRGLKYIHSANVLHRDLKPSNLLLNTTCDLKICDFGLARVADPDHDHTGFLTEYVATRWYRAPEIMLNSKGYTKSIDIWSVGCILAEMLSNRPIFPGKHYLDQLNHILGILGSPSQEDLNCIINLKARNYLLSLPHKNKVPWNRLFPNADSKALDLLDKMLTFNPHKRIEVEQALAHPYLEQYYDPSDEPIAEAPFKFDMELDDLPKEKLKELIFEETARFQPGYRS
Series [20] deals with T1, Albumin. As to the kind of experiment: Binding affinity to human serum albumin at 303 K at pH 7.4 by fluorescence spectra analysis. In kind it is ADME. The note with it: isolated protein. In outline:
as §2

Calls of active or inactive are those of the source. The calls are words filed in the database; no cut-off is given here.

T1 sequence (P02768 whole entry): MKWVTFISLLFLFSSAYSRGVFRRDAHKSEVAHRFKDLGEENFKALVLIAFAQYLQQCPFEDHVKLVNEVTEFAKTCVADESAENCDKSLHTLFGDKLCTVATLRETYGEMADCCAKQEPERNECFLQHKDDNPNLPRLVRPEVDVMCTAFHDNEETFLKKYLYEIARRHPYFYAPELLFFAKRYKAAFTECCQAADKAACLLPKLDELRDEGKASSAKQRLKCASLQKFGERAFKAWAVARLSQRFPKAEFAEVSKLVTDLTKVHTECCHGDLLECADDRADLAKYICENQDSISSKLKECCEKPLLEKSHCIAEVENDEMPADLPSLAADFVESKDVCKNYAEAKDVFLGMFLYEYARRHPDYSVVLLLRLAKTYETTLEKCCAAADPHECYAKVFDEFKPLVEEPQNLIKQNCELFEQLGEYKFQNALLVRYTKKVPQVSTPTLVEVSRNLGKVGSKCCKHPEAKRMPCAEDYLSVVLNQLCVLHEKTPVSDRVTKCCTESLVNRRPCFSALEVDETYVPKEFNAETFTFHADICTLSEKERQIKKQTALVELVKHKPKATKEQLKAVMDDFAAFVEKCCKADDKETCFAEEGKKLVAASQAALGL

With `COC(=O)c1cc2c3ccccc3[nH]c2c2cn(-c3ccc(F)cc3Cl)c[n+]12.[Cl-]`, the outcome with MDA-MB-231 [1], with MDA-MB-231 [3], in the series on MDA-MB-231 [4], in the series with MDA-MB-231 [5], in the series on MDA-MB-231 [6] and in the series with MDA-MB-231 [8] was Active. Besides, the result (with MDA-MB-231 [9]; in the series with MDA-MB-231 [11]; in [16]; in the series on MDA-MB-231 [18]) was Active. The Kb on Albumin [2] came to 9.77 ×10⁴ L/mol; on Albumin [13], 8.91 ×10⁴ L/mol; on Albumin [20], 7.94 ×10⁴ L/mol. For the same compound, the figures for the Activity entry on Albumin [7], on Albumin [14] and at Albumin [15] were “Not Active”, “Active” and “Active”, respectively. Further, the inhibition result in series [10], in series [12], in series [17] and in [19] was “Active” in each case.
